In ChEMBL document CHEMBL1144717, “1-(2-Carboxyindol-5-yloxy)propan-2-ones as inhibitors of human cytosolic phospholipase A2alpha: synthesis, biological activity, metabolic stability, and solubility” (Bioorg Med Chem, 2008):
≈ marks a conversion by molar mass, not a printed value. Calls of active or inactive are those of the source. The rule behind the calls is not given here.

Assays:
[1] = molecular target: T1, Cytosolic phospholipase A2 (Homo sapiens, UniProt P47712); assay: Inhibition of human platelet cPLA2-alpha activity
T1 sequence (P47712 whole entry): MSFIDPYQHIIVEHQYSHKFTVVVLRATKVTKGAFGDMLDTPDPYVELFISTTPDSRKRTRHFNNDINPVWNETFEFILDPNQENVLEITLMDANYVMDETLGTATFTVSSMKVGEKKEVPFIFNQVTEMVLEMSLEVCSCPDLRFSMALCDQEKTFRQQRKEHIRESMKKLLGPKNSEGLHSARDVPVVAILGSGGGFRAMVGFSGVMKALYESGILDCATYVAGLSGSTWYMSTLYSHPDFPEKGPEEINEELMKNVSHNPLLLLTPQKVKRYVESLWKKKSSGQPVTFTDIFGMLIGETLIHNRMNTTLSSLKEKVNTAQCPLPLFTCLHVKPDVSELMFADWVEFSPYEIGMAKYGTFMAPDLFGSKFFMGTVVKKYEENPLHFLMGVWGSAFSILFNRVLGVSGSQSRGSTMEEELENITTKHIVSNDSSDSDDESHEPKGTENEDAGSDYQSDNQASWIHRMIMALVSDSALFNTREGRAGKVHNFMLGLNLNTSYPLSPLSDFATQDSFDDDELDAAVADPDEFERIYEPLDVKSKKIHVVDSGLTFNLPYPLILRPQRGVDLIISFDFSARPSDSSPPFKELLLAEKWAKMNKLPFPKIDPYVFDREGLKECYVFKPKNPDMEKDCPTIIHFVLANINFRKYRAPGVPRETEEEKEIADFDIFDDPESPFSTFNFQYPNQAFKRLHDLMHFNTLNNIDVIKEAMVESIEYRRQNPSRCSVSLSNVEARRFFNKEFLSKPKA
Summary of the method: (§1)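 cPLA₂α isolated from human platelets. Incubated 60 min. Arachidonic acid released, with and without compound, measured by RP-HPLC with UV 200 nm after SPE cleanup, using an internal standard. Values are means of at least two independent determinations.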

[2] = Metabolic stability in rat liver microsomes at 20 uM after 30 mins in presence of NADPH by reverse phased HPLC relative to control; format: ADME, Microsome; details: read-out: Stability
Summary of the method: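 Rat liver microsomes at 5.7 mg protein/mL in PBS (0.1 M, pH 7.4); compound final 20 µM from DMSO. Preincubated 5 min at 37 °C, then started with NADPH (12 mM) and MgCl₂ (5 mM) solution. Stopped after 30 min with acetonitrile. Parent ketone peak measured by RP-HPLC at 240 nm and compared with an NADPH-free incubation. Mean of at least two independent determinations.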

[3] = Solubility in sodium phosphate buffer at pH 7.4; format: physicochemical
Summary of the method: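 Supernatant diluted with acetonitrile and phosphoric acid, then quantified by RP-HPLC at 240 nm against a calibration curve. Mean ± SD, n = 3 (n = 2 for values <1 µg/mL).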

[4] = molecular target: T1, Cytosolic phospholipase A2; assay: Inhibition of cPLA2-alpha in TPA-stimulated intact human platelets assessed as liberation of arachidonic acid after 60 mins
Summary of the method: (§2)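 Human platelets from buffy coat, washed in PBS/EDTA and resuspended in PBS (0.1 M, pH 7.4) at about 10⁸ cells/mL. Preincubated 5 min at 37 °C with ETYA (final 10 µM) and compound in DMSO, then CaCl₂ added for a further 5 min. Stimulated with TPA (final 2 µM) for 60 min at 37 °C. Released arachidonic acid quantified by SPE then RP-HPLC, UV 200 nm, against an internal standard.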

[5] = molecular target: T2, Cytosolic phospholipase A2 (Homo sapiens) (UniProt P47712); assay: Inhibition of human platelet cPLA2-alpha activity at 10 uM; summary of the method: as §1
T2 sequence (whole entry): T1 sequence (P47712 whole entry)

[6] = molecular target: T2, Cytosolic phospholipase A2 (Homo sapiens); assay: Inhibition of cPLA2-alpha in TPA-stimulated intact human platelets assessed as liberation of arachidonic acid at 10 um after 60 mins; summary of the method: as §2

| Compound | IC50 [1] [nM] | remaining at 0.5 h, 20 µM [2] [%] | solubility [3] [µg/mL] | IC50 [4] [nM] | inhibition [5] [%] | Activity [5] | Activity [6] |
| --- | --- | --- | --- | --- | --- | --- | --- |
| CCCCCCCCc1ccc(OCC(=O)COc2ccc3c(c2)cc(C(=O)O)n3CCCC(=O)O)cc1 | 400 | < 5 | 30 (≈ 57.3 µM) | 300 |  |  |  |
| CCCCCCCCc1ccc(OCC(O)COc2ccc3c(c2)cc(C(=O)O)n3CC(=O)O)cc1 (stereo not given) |  |  |  |  |  | inactive | inactive |
| CCCCCCCCc1ccc(OCC(=O)COc2ccc3c(c2)cc(C(=O)O)n3CCCCCC)cc1 | > 10000 | < 5 | < 1 |  | 42 |  |  |
| CCCCCCCCc1ccc(OCC(=O)COc2ccc3c(c2)cc(C(=O)O)n3CC(=O)O)cc1 | 300 | 18 | 8.1 (≈ 16.3 µM) | 1300 |  |  |  |
| CCCCCCCCc1ccc(OCC(O)COc2ccc3c(c2)cc(C(=O)O)n3C)cc1 (stereo not given) |  |  |  |  |  | inactive | inactive |

The next lines start with the values.

| IC50 [1] [nM] | remaining at 0.5 h, 20 µM [2] [%] | solubility [3] [µg/mL] | IC50 [4] [nM] | inhibition [5] [%] | Activity [5] | Activity [6] | Compound |
| --- | --- | --- | --- | --- | --- | --- | --- |
| 3300 | < 5 | 8.4 (≈ 19.2 µM) |  |  |  |  | CCCCCCCCc1ccc(OCC(=O)COc2ccc3[nH]c(C(=O)O)cc3c2)cc1 |
| 600 | < 5 | 17 (≈ 30.8 µM) | 500 |  |  |  | CCCCCCCCc1ccc(OCC(=O)COc2ccc3c(c2)cc(C(=O)O)n3CCCCCC(=O)O)cc1 |
| 1200 | < 5 | < 1 | 600 |  |  |  | CCCCCCCCc1ccc(OCC(=O)COc2ccc3c(c2)cc(C(=O)O)n3C)cc1 |
| > 10000 | 9 | 46 (≈ 90.4 µM) |  | 32 |  |  | CCCCCCCCc1ccc(OCC(=O)COc2ccc3c(c2)cc(C(=O)O)n3CCN(C)C)cc1 |
| 1500 | 15 | 13 (≈ 22.7 µM) |  |  |  |  | CCCCCCCCc1ccc(OCC(=O)COc2ccc3c(c2)cc(C(=O)O)n3Cc2ccc(C(=O)O)cc2)cc1 |
| 10000 | < 5 | < 1 |  |  |  |  | CCCCCCCCc1ccc(OCC(=O)COc2ccc3c(c2)cc(C(=O)O)n3Cc2ccccc2)cc1 |
| 2100 | < 5 | < 1 |  |  |  |  | CCCCCCCCc1ccc(OCC(=O)COc2ccc3c(c2)cc(C(=O)O)n3CCC)cc1 |
